This sample holds only a part of the variants without activity.
B1: tRNA (parent)
chain: GUUCCGUUGGCGUAAUGGUAACGCGUCUCCCUCCUAAGGAGAAGACUGCGGGUUCGAGUCCCGUACGGAACG

Variants of: B1
Test: yeast fitness relative to wild type (ratio to wild type); higher = fitter; tRNA-Arg(CCU), competitive growth, 37 C, YPD
How it was run: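 Amplicons of the tRNA-Arg(CCU) gene were sequenced, 100-nucleotide paired-end, from the start population and from each end population of a pooled yeast competition. The competition, in six parallel replicates, lasted 24 hours in YPD at 37°C. Fitness relative to wild type was calculated from changes in genotype frequencies. Genotypes had to have ≥ 100 starting reads, and estimates < 0.5 were set to 0.5.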

Variant	yeast fitness
GUUGCGUUGGUGUGAUGGUAACGCGUCUCCCUCCUAAGGAGAAGACUGCGGGUUCGAGUCCCGUACGGAACG	0.556
GUUGCGUUGGUGUAAUGGUAACGCGUCUCCCUCCUAAGGAGAAGACUGCGGGUUCGAGUCCCGUACGGAACG	0.967
GUUGCGUUGGGGUAAUGGUAACGCGUCUCCCUCCUAAGGAGAAGACUGCGGGUUCGAGUCCCGUACGGAACG	0.623
GUUGCGUUGGAGUAAUGGUAACGCGUCGCCCUCCUAAGGAGAAGACGGGGGGGUGGAGUCCCGUACGGAACG	≤ 0.5
GUUGCGUUGGAGUAAUGGUAACGCGUCUCGCUCCUAAGGAGAAGACUGCGGGUUCGAGUACCGUACGGAACG	≤ 0.5
GUUGCGUUGGGGUAAUGGUAACGCGUCUCCCUCCUGAGGAGAAGACUGCGGGUUUGAGUCACGUACGGAACG	0.52
GUUGCGUUGGCGUAAUGGUAACGAGUCUCCCUCAUAAGGAGAAGACUGCGGGUUCGAGUCCCGUACGGAACG	0.563
GUUGCGUUGGCGUAAUGGUAAUGCGUCUCCCCCCUAAGGAGAAGACUGCGGGUUCGAGUCCCGCACGGAACG	≤ 0.5
GUUGCGUUGGGGUAAUGGUAACGCGACUCCCUCCUAAGGAGAAGACUGCGGGUUCGAGUGCCGUACGGAACG	≤ 0.5
GUUGCGUUGGCGUAAUGGUAAGGCGUCUCCCUCCUAAGGAGAAGCCUGCGGGUUUGAGUCCCGUACGGAACG	≤ 0.5
GUUGCGUUGGCGUAAUGGUAACGAGUCUCCCUCCUAAGGAGAAGACUGCGGGUUCGAGUCCCGUACGGAACG	0.634
GUUGCGUUGGGGUAAUGGUAACGCGUCUCCCUCCUAAGGAGAAGACUGCGGAUUUGAGUCACGUACGGAACG	≤ 0.5
GUUGCGUUGGCGUAAUGGUAACGAGUCUCCCUCCUAAGGAGAAGAUUGCGGGUUCGAGUCCCGCACGGAACG	≤ 0.5
GUUGCGUUGGGGUAAUGGUAACGCGACUCCCUCCUAAGGAGAAGACUGCGGGUACGAGUUCCGUACGGAACG	≤ 0.5
GUUGCGUUGGUGUAAUGGUAACGCGUCUCCCUCCUUAGGAGAAGACUGCGGCUUCGAGUCCCGUACGGAACG	≤ 0.5
GUUGCGUUGGUGUGAUGGUAACGCGUCUCCCUCCUAAGGAGAAGAGUGCGGGUUGGAGUCGCGUACGGAACG	≤ 0.5
GUUGCGUUGGCGUAAUGGUAAAGCGUCUCCCUCCUAAGGAGAAGACUGCGGGUUGGAGUCCCGUACGGAACG	≤ 0.5
GUUGCGUUGGAGUAAUGGUAACGCGUCUCCCUCCUAAGGAGUAGACUGCGGGUUCGAGUCCCGUACGGAACG	≤ 0.5
GUUGCGUUGGCGUAAUGGUAAUGCGUCUCCCUCCUAAGGAGAAGACUGCGGGUUCGAGUCCCGUACGGAACG	0.976
GUUGCGUUGGCGUAAUGGUAAGGCGUCUCCCUCCUAAGGAGAAGACUGCGGGUUCGAGUCCCGUACGGAACG	0.787
GUUGCGUUGGCGUAAUGGUAAGGCGUCUCCCUGCUCAGGAGAAGACUGCGGGUUCGAGUCCCGUGCGGAACG	≤ 0.5
GUUGCGUUGGAGUAAUGGUAACGCGUCUCGCUCCUAAGGAGAAGACUGCGGGUUCGAGUCCCGUGUGGAACG	≤ 0.5
GUUGCGUUGGGGUAAUGGUAACGCGUCUCCCUCCUAAGGAGAAGACUGCGGGUUUGAGCCACGUACGGAACG	≤ 0.5
GUUGCGUUGGCGUAAUGGUAAGGCGUCUCCCUUCUCAGGUGAAGACUGCGGGUUCGAGUCCCGUACGGAACG	0.663
GUUGCGUUGGCGUAAUGGUAACGGGGCUCCCUCCUAAGCAGAAGACUGGGGGUUCGAGUCCCGUGCGGAACG	≤ 0.5

Variant	yeast fitness
GUUGCGUUGGCGUAAUGGUAAUGCGUCUCCCUCGUAAGGAGAAGACUGCGGGUUCGAGUCCCCUACGGAACG	≤ 0.5
GUUGCGUUGGCGUAAUGGUAAUGCGUCUCCCUCCUAAGGAGAAGACUGCGGGUUCGAGUCCCGUACGCAACG	≤ 0.5
GUUGCGUUGGUGUAAUGGAAACGCGUCUCCCACCUAUGGAGAAGACUGCGGGUUCGAGUCCCGCACGGAACG	≤ 0.5
GUUGCGUUGGGGUAAUGGUAACGCGUCUAUCUCCUAAGGAGAAGACUGCGGGUUCGAGUCCCGUACGGAACG	≤ 0.5
GUUGCGUUGGAGUAAUGGUAACGCGUCUCCCACCAAAGGAGAAGACUGUGGGUUCGAGGCCCGUACUGAACG	≤ 0.5
GUUGCGUUGGUGUAAUGGUAACGCGUCUCCCUCCUAAGGAGAAGACAGCGGGUUCGAGUCCCGUACGGAACG	≤ 0.5
GUUGCGUUGGAGUCAUGGUAACGCGUCUCCCUCCUAAGGAGAAGACUGCGGGUUCGAGUCCCGUACGGAACG	≤ 0.5
GUUGCGUUGGCGUAAUGGUAACGGGUCUCUCUCCUAAGGAGAAGAGUGCGGGUUCGAGUCCCGUACGGAACG	≤ 0.5
GUUGUGUUGGCGUAAAGGUAACGCGUCUCCCUCAUAAGGAGAAGACUGCGGGUUCGAGUCCCGUACGCAACG	0.508
GUUGCGUUGGAGUAAUGGUAACGCGUCUCCCUCCUAAGGAGAAGAGUGCGGGUUCGAGUCCCGUACGGAACG	0.693
GUUGCGUUGGUGUAAUGGCAACGCGUCGCCCUCCUAAGGAGAAGCCUGCGGGAUCGAGUCCCCUACGGAACG	≤ 0.5
GUUGCGUUGGCGUAAUGGUAAUGCGUCUCCCUCCUAAGGAGAAGAGUGCGGGUUCGAGUCCCAUACGGAACG	≤ 0.5
GUUGCGUUGGCGUAAUGGUAAAGCGUCUCCCUCCUAAGGAGAAGACUGCGGGUUCGAGUCCCGUAUGGAACG	≤ 0.5
GUUGCGUUGGUGUGAUGGUAACGCGUCUCCCUCCUAAGGAGAAGACUGCGGGUUGGAGUCCCGUACGCAACG	≤ 0.5
GUUGCGUUGGCGUAAUGGUAAUGCGUCUCCCUCCUAAGGAGAAGACUGCGGGUUGGAGUCCCGUACGGAACG	≤ 0.5
GUUGUGUUGGCGUAAUGGUAACGCGACUCCCUCAUAAGGAGAAGACUGCGGGUUCGAGUCCCGUACGGAACG	≤ 0.5
GUUGCGUUGGCGUAAUGGUAACGUGUCUCCCUCCUAAGGAGAAGACUGCGGGUUCGAGUCCCGUACGGUACG	0.652
GUUGCGUUGGGGUAAUGGUGACGCGUCUCCCUCCUUAGGAGAAGACUGCGGGUUCGAGUCCCAUUUGGAACG	≤ 0.5
GUUGCGUUGGGGUAAUGGUAACGCGUCUCCCUCCUAAGGAGAAGACUGCGGGUUCGAGUCCCGUCCGGAACG	0.576
GUUGCGUUGGAGUAAUGGUAACGCGUCUCGCUCCUAAGGAGAAGACUGCGGGUUCGAGUCGCGUACGGAACG	≤ 0.5
GUUGCGUUGGGGUAAUGGUAACGCGUCUCCCUCCUAAGGAGAAGAUUGCGGGUUCGAGCCCGGUUCGGAACG	≤ 0.5
GUUGCGUUGGCGUAAUGGUAACGGGUCUCCCUGCUAAGGAGAAGACUGCGGGUUCGAGUCCCAUACGGAACG	0.554
GUUGCGUUGGGGUAAUGGUAACGCGUCUCCCUCCUAAGGAGAAGACAGUGGGUUCGAGUCCCGUACGGAACG	≤ 0.5
GUUGCGUUGGUGUAAUGGUAACGCGUCUCCCUCCUAAGGAGUAGACUGCGGGUUCGAAUCCCGUACGGUACG	≤ 0.5
GUUGCGUUGGCGUAAUGGUAAAGCGUCUCCCUCCAAAGGAGAAGACUGCGGGUUCGAGUCCCGUACGGAACG	≤ 0.5

Variant	yeast fitness
GUUGCGUUGGGGUAAUGGUAACGCGUCUACCUCCUAAGGGGAAGACUGCGGGUUCGAGUCCCGUACGGAACG	≤ 0.5
GUUGCGUUGGCGUAAUGGUAAUGCGUCUCCCUCCUAAGGAGAAGACUGCCGGUUCGAGUCCCGUACGGAACG	≤ 0.5
GUUGCGUUGGCGUAAUGGUAAUGCGUCUCCCUCGUUAGGAGAAGACUGCGGGUUCGAGUCCCGUACGGAACG	≤ 0.5
GUUGUGUUGGCGUAAUGGAAACGCGUCUCCCUCCUAAGGAGAAGACUGCGGGUUGGAGUCCCGAACGGAACG	≤ 0.5
GUUGCGUUGGGGUAAUGGUAACGCGUCUCCCUCCUAAGGAGAAGACUGCGGGUUUGAGUCCCGUACGGAGCG	≤ 0.5
GUUGCGUUGGCGUAAUGGUAACGAGUCUCCCUCCUAAGAAGUAGACAGCGGGUUCGAGUGCCGUACGGAACG	≤ 0.5
GUUGCGUUGGGGUAAUGGUAUCGCGUCUCCCUCCUUAGGAGAAGACUGCGGGUUCGACUCCCGUACGGAACG	≤ 0.5
GUUGUGUUGGCGUAAUGGUAACGCGUCUCCCUCCCAUGGAGAAGACUGCGGGUUCGAGUCACGUACGGAACG	≤ 0.5
GUUGCGUUGGCGUAAUGGUAAUGCGUCUCCCUCGUUAGGAGAAGACUGCGGGUUCGAGUCUCGUACGGAACG	≤ 0.5
GUUGCGUUGGUGUUAUGGUAACGCGUCUCGCUCCUAAGGAGAAGACUGCGGGUUCGAGUCCCGUACGGAACG	≤ 0.5
GUUGCGUUGGAGUAAUGGUAACGCGUCUCCCUCCUAAGGAGAAGACUGCGGGUUCGAGUCCCGUAGGGAACG	≤ 0.5
GUUGCGUUGGUGUAAUGGUAACGCGUCUCCCUCCUAAGGAGAAGACUGUGGGUUCGAGUCCCGUACGGAACG	0.562
GUUGCGUUGGAGUCAUGGUAACGCGUCUCCCUGCUCCGGAGCAGACUGCGGGUUCGAGUCCCGUUCGGAACG	≤ 0.5
GUUGCGUUGGAGUAAUGGUAACGCGUCUCCCUCCAAAGGAGAAGACUGGGGGUUCGAGUCCCGUACGGAACG	0.526
GUUGCGUUGGUGUAAUGGUAACGCGUCUCCCUCCUGAGGAGAAGACUGCGGGUUCGAGUCCCGUACGGAACG	0.57
GUUGCGUUGGCGUAAUGGUAAGGCGUCUACCUCCUAAGGAGAAGACUGCGGGUUCGAGUCCCGUCCGGAACG	≤ 0.5
GUUGCGUUGGUGUGAUGGUAACGCGUCUCCCCCCUAAGGAGAAGACUGCGGGUUCGAGUCCCGUACGGAACG	≤ 0.5
GUUGCGUUGGAGUAAUGGCAACCCGUCUCCCUCCUAAGGAGAAGACUGCGGGUUCGAGUCCCGUACGGAACG	0.524
GUUGCGUUGGAGUAAUAGUGACGCGUUUCCCUCCUAAGGAGAUGACUGGGGGUUCGAGUUCCGUACGGAACG	≤ 0.5
GUUGCGUUGGCGUAAUGGUAACGGGUACCCCUCCUAAGGAGAAGACUGCGGGUUCGAGUCCCGUUCGGAACG	≤ 0.5
GUUGCGUUGGCGUAAUGGUAAUGCGUCUCCCUCCUAACGAGAAGACUGCGGGUUCGAGUCCCGUACGGAACG	≤ 0.5
GUUGCGUUGGGGUAAUGGUAACGCGUCUCCUUCCUAAGGACAAGACUGCGGGUGCGAGUCCCGUACGGAACG	0.707
GUUGCGUUGGGGUAAUGGUAAUGCGUCUCCCUCCUAAGGAGAAGAUUGCGGGUUCGAGUCCCGUACGGAACG	≤ 0.5
GUUGCGUUGGGGUAAUGGUAAUGCGUCUCCCUCCUAAGGAGAAGAGUGCGGGUUCGAGUCCCGUACGGAACG	≤ 0.5
GUUGCGUUGGGGUAAUGGUAACGCGACUCCCUCCUAAGGAGAAGACUGCGGGUUCGAGUCCCGUGCGGAACG	≤ 0.5

Reference: the RNAGym collection of RNA variant scans (doi:10.1126/science.aae0568)
